Assay results as given in ChEMBL document CHEMBL4017509, “A Dual Modulator of Farnesoid X Receptor and Soluble Epoxide Hydrolase To Counter Nonalcoholic Steatohepatitis” (J Med Chem, 2017).
Activity calls are given as the source filed them. The rule behind the calls is not given here.

Experiments:
Liver = assay: Drug metabolism in Sprague-Dawley rat liver microsomes assessed as N-(4-Amino-2-chlorobenzyl)-4-(tert-butyl)benzamide formation at 10 uM preincubated with NADPH regenerating system for 5 mins followed by addition of liver microsomes by LC-MS/MS method; format: ADME, microsome
[1] = target: Retinoic acid receptor gamma (Homo sapiens) (UniProt P13631); assay: Transactivation of human GAL4-fused RARgamma ligand binding domain expressed in […] cells at 10 uM after 12 to 14 hrs by dual-glo luciferase reporter gene assay; format: cell-based
Method in brief: (§1)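 HEK293T cells in DMEM/10% FCS, Opti-MEM before Lipofectamine LTX transfection with pFR-Luc reporter, pRL-SV40 and pFA-CMV GAL4–LBD plasmid. 5 h later compound in 0.1% DMSO, Opti-MEM, overnight (12−14 h). Dual luciferase; firefly/renilla ×1000 = RLU, fold over DMSO control; triplicates, ≥3 independent repeats.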

[2] = target: Peroxisome proliferator-activated receptor delta (Homo sapiens) (UniProt Q03181); assay: Transactivation of human GAL4-fused PPARdelta ligand binding domain expressed in […] cells at 10 uM after 12 to 14 hrs by dual-glo luciferase reporter gene assay; format: cell-based; method in brief: as §1
[3] = Half life in C57BL/6JRj mouse at 10 mg/kg, po measured up to 480 mins post dose by LC-MS analysis; format: ADME, organism-based; details: in vivo
Method in brief: (§2)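 Male C57BL/6JRj mice (23−26 g), six dosed once orally at 10 mg/kg in water with 1% HPMC/Tween 80 (99:1), three vehicle. Tail-vein blood (20 μL) at 15, 30, 60, 120, 240 and 480 min, last by retro-orbital puncture. Blood spiked, acetonitrile precipitation with griseofulvin internal standard, LC−MS on phenyl-hexyl column. Noncompartmental PK analysis.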

[4] = target: T1, Bifunctional epoxide hydrolase 2 (Homo sapiens) (UniProt P34913); details: 0.01 uM
T1 sequence (whole entry): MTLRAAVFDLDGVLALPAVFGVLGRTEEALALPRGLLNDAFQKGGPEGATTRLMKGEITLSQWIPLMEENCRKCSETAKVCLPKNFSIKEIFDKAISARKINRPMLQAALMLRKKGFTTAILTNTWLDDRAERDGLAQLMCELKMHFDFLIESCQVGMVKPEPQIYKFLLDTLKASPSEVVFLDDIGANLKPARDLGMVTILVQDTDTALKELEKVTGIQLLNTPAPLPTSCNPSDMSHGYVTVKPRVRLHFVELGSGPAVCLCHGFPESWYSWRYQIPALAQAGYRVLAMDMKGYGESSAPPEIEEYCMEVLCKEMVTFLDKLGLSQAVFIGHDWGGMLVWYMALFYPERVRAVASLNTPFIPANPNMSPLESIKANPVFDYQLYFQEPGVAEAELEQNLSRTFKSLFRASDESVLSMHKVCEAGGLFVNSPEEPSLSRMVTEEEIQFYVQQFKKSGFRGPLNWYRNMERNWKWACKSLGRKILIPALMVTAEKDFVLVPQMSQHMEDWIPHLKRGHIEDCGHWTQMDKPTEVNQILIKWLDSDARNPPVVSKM

[5] = target: Retinoic acid receptor RXR-gamma (Homo sapiens) (UniProt P48443); assay: Transactivation of human GAL4-fused RXRgamma ligand binding domain expressed in […] cells at 10 uM after 12 to 14 hrs by dual-glo luciferase reporter gene assay; format: cell-based; method in brief: as §1
[6] = Tmax in C57BL/6JRj mouse at 10 mg/kg, po measured up to 480 mins post dose by LC-MS analysis; format: ADME, organism-based; details: in vivo; method in brief: as §2
Bile acid receptor = target: T2, Bile acid receptor (Homo sapiens, UniProt Q96RI1); assay: Transactivation of FXR in human HepG2 cells assessed as CYP7A1 mRNA expression at 1 uM after 8 to 16 hrs by SYBR green based qRT-PCR analysis relative to DMSO control; format: ADME, cell-based
T2 sequence (Q96RI1 whole entry): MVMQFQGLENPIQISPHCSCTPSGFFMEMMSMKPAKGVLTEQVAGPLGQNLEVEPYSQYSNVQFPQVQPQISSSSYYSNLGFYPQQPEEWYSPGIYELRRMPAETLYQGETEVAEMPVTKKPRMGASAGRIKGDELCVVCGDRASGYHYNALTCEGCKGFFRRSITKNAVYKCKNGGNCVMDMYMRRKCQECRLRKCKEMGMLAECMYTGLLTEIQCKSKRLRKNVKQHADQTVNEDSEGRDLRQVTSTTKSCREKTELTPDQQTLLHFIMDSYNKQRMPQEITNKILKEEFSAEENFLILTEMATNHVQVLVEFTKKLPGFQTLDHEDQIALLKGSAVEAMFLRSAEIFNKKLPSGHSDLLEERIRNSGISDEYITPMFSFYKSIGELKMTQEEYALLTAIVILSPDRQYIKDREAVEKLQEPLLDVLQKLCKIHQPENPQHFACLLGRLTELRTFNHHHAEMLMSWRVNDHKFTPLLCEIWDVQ
Method in brief: (§3)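 HepG2 cells incubated with test compound (0.1 and 1 μM) or 0.1% DMSO for 8 or 16 h, washed in cold PBS, RNA extracted; target mRNA by SYBR Green qRT-PCR, duplicate samples, ≥4 independent experiments; comparative ΔΔCt with GAPDH reference, vehicle set as 100%.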

[7] = target: Peroxisome proliferator-activated receptor alpha (Homo sapiens) (UniProt Q07869); assay: Transactivation of human GAL4-fused PPARalpha ligand binding domain expressed in […] cells at 10 uM after 12 to 14 hrs by dual-glo luciferase reporter gene assay; format: cell-based; method in brief: as §1
[8] = target: T3, Bile acid receptor (Homo sapiens) (UniProt Q96RI1); assay: Transactivation of FXR in human HepG2 cells assessed as SHP mRNA expression at 1 uM after 8 to 16 hrs by SYBR green based qRT-PCR analysis relative to DMSO control; format: cell-based; method in brief: as §3
T3 sequence (whole entry): T2 sequence (Q96RI1 whole entry)

[9] = target: Oxysterols receptor LXR-beta (Homo sapiens) (UniProt P55055); assay: Transactivation of human GAL4-fused LXRbeta ligand binding domain expressed in […] cells at 10 uM after 12 to 14 hrs by dual-glo luciferase reporter gene assay; format: cell-based; method in brief: as §1
[10] = target: G-protein coupled bile acid receptor 1 (Homo sapiens) (UniProt Q8TDU6); assay: Agonist activity at TGR5 (unknown origin) at 10 uM
Sequence of G-protein coupled bile acid receptor 1 (Homo sapiens) (Q8TDU6 whole entry): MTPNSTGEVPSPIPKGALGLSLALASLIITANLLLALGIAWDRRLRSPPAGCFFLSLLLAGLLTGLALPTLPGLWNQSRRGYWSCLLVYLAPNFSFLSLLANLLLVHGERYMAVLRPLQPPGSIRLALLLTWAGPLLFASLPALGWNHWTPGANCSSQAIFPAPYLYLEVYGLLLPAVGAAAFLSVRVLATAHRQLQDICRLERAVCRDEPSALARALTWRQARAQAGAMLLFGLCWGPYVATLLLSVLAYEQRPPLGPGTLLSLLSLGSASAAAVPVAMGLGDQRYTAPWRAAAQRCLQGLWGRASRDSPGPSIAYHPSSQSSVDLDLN

Sequence of Peroxisome proliferator-activated receptor alpha (Homo sapiens) (Q07869 whole entry, the tested form may be a part): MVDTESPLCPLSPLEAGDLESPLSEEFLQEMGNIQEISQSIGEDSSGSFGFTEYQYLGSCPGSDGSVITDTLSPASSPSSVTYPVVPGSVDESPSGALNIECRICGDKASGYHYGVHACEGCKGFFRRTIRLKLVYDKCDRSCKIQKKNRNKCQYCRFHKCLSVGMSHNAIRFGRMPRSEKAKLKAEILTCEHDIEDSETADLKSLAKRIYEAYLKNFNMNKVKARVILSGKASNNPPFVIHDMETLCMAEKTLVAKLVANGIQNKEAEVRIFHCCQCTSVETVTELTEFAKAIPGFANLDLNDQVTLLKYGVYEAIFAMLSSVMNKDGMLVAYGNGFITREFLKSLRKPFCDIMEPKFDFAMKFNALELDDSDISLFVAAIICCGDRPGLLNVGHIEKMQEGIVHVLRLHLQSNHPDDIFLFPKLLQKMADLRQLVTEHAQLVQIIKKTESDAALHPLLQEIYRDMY
Sequence of Oxysterols receptor LXR-beta (Homo sapiens) (P55055 whole entry, the tested form may be a part): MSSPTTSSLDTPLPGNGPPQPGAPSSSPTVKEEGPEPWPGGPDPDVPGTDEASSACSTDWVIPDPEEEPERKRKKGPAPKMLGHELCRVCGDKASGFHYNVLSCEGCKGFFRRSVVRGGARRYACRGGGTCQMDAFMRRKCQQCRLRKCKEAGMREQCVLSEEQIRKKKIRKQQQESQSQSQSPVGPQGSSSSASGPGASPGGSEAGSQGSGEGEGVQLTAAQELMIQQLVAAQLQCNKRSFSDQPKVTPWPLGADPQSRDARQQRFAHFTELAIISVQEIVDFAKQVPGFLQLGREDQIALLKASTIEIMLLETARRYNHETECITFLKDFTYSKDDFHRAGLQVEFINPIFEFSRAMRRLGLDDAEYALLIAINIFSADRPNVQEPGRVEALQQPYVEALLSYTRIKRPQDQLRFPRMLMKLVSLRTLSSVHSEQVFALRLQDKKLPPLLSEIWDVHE
Sequence of Retinoic acid receptor gamma (Homo sapiens) (P13631 whole entry, the tested form may be a part): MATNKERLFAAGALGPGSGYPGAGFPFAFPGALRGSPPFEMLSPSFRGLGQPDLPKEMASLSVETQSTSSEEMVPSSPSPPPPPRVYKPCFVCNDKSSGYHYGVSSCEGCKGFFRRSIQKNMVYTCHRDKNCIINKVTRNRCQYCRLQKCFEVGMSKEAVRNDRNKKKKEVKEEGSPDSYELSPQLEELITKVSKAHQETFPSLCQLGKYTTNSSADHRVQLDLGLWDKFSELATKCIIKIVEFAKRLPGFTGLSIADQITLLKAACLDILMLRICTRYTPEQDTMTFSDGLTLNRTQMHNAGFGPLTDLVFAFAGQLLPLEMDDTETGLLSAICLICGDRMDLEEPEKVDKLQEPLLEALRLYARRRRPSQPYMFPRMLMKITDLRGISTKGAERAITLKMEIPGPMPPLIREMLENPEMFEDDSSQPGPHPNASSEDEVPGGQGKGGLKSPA
Sequence of Peroxisome proliferator-activated receptor delta (Homo sapiens) (Q03181 whole entry, the tested form may be a part): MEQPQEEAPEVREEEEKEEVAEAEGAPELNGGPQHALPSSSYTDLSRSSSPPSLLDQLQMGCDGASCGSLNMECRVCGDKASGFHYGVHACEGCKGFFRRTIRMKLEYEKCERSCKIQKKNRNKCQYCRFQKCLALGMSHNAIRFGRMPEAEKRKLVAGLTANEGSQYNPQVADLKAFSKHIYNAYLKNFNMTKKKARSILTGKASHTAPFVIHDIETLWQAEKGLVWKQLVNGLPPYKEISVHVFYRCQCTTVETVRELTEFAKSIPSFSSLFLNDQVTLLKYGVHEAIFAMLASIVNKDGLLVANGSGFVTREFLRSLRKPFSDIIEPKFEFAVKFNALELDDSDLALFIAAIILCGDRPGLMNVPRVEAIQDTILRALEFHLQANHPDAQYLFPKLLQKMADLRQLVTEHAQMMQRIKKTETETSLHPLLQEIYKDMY
Sequence of Retinoic acid receptor RXR-gamma (Homo sapiens) (P48443 whole entry, the tested form may be a part): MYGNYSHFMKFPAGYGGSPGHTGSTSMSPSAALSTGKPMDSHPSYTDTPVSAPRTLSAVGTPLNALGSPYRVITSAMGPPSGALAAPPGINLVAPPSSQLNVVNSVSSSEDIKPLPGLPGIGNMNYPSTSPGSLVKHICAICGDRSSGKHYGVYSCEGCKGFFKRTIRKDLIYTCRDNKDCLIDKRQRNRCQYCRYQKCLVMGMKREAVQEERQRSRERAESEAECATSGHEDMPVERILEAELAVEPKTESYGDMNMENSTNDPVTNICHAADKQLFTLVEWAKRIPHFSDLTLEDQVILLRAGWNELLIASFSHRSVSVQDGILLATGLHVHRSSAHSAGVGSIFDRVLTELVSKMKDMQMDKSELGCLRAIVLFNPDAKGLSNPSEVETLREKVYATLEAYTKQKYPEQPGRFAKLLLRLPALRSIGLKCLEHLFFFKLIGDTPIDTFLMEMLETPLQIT

## CC(C)(C)c1ccc(C(=O)NCc2ccc(NS(C)(=O)=O)cc2Cl)cc1
Liver
  Drug metabolism: Metabolite_Detected
[1]
  Activity: inactive
[2]
  Activity: inactive
[3]
  half-life: 42 min
[4]
  inhibition: inactive
[5]
  Activity: inactive
[6]
  Tmax: 30 min
Bile acid receptor
  Activity: 52%
[7]
  Activity: inactive
[8]
  Activity: 317%
[9]
  Activity: inactive
[10]
  Activity: inactive
